Assay outcomes from PubChem.
TAAR1 ag: agonists of human TAAR1; Q96RJ0; CHO RD-HGA16 TAAR1, Fluo-8 calcium fluorescence; vehicle wells 0%, saturating PEA agonist 100%; activation, % at 3 µM; 0.99% of 360,000 active; AID 624467;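 active means activation above the mean activation of all test compounds in the run plus 3 SD, cut at about 38% in these data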
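Assay system – CHO-derived RD-HGA16 cells with stable Gα16 and human TAAR1 · Compound dosing – one-point dosing at 3 µM (nominal) · Incubation – 17-24 h seeding, 75 min 37 °C dye, 30 min RT · Measured by – kinetic Fluo-8 calcium fluorescence · Control set – DMSO vehicle as 0%, PEA at EC100 as 100% · Repeats – single well for each compound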
OX1R antag-1: blocks the human orexin 1 receptor. 0.43% of 330,000 active. O43613. inhibition, % at 5 µM. AID 434989. CHO/OX1R cells, Fluo-8 calcium fluorescence, orexin A;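 active means inhibition above its plate's threshold, mean inhibition of all tested compounds on the plate plus 3 SD, cut at about 37% in these data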;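 further: 0% = orexin A challenge wells and 100% = SB-334867-A antagonist wells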
Target sequence (O43613 whole entry, looked up): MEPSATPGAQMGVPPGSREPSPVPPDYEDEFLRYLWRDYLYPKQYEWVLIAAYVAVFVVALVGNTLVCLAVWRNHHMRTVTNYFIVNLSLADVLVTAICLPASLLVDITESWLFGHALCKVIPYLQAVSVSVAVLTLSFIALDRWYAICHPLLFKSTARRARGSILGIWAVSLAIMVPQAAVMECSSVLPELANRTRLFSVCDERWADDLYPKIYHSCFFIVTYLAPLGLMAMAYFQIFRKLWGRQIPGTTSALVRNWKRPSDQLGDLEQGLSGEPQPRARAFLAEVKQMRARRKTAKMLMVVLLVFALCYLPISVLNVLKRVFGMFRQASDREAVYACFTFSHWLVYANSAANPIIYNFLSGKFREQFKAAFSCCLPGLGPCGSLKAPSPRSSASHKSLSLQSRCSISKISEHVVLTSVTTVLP
OX1R antag-2: antagonists of human orexin 1 receptor (OX1R). O43613. OX1R-expressing cells, FRET antagonist read-out. inhibition, % at 6.6 µM. 1.8% of 330,000 active. AID 485270; in the data active means inhibition mostly above about 38%, no sharp cut-off; inactive means mostly below about 40%;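 further: 0% = agonist challenge alone and 100% = reference antagonist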
GPR7 antagonist: human neuropeptides B/W receptor 1 antagonism; P48145; GPR7-expressing cells, fluorescence antagonist assay; inhibition, % at 4.4 µM; 1.1% of 290,000 active; in the data active means inhibition above about 16%, passing the limit was not always enough;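 further: cells stimulated with the agonist NPW; 0% = agonist with vehicle and 100% = vehicle without agonist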
Target sequence (P48145 whole entry, looked up): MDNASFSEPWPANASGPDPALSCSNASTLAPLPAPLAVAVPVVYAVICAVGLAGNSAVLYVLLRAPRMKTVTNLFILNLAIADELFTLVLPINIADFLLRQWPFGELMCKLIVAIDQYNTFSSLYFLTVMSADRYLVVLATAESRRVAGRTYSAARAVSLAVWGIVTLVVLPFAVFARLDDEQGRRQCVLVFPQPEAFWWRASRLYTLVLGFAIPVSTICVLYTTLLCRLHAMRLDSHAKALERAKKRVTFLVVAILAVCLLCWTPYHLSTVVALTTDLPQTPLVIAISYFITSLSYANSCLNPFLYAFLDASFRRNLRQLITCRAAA
TAAR1 antagonist: human TAAR1 antagonism; 1.5% of 360,000 active; Q96RJ0; inhibition, % at 3 µM; CHO RD-HGA16 TAAR1, Fluo-8 calcium fluorescence, antagonist;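 active means inhibition above a per-plate cutoff, the mean inhibition of test compounds on that plate plus 3 SD, cut at about 49% in these data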;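 further: 0% = DMSO plus EC80 beta-PEA response and 100% = DMSO alone without agonist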
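Test system: RD-HGA16 CHO cells with stable hTAAR1 and Gα16 / Probe or stimulus: EC80 β-phenethylamine stimulus / Times: seeding 17-24 h prior, 75-min 37 °C, 30-min RT dye loading / Detection: Fluo-8 calcium-sensitive fluorescence / Read-out basis: % inhibition scaled between DMSO and EC80 PEA controls / Repeats: singlicate, one well per test compound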
CHO parental Ca: counter-screen for OX1R antagonists: effect in parental CHO cells | parental CHO-K1, ATP-induced calcium, Fluo-8 fluorescence | inhibition, % at 5.6 µM | 0.63% of 330,000 active;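 active means inhibition above that plate's mean sample inhibition plus 3 SD, cut at about 26% in these data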;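 further: 0% = ATP-challenged DMSO wells and 100% = DMSO wells without ATP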
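Test system: untransfected parental CHO cell line; also added: ATP stimulus; dosing: 5.6 µM, single dose; signal: calcium-sensitive Fluo-8 fluorescence; measure: percent inhibition of ATP-evoked calcium rise, normalized to controls; benchmarks: low control ATP plus DMSO, high control DMSO only; replication: one well per compound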
GPR7 antag cf: human GPR7 antagonism, confirmation assay; inhibition, % at 4.4 µM; 52% of 2,400 active; shares compounds with GPR7 antagonist; GPR7-expressing cells, calcium fluorescence antagonist mode; in the data active means inhibition above about 24%;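 further: stimulated with the GPR7 agonist NPW; 0% = agonist plus vehicle and 100% = vehicle alone without agonist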
MCHR1 antagonist: counter-screen for GPR7 antagonists: antagonists of human MCHR1 | shares compounds with GPR7 antagonist | MCHR1-expressing cells, fluorescence antagonist assay | inhibition, % at 4.4 µM | 62% of 2,400 active | AID 2148; in the data active means inhibition above about 22%;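 further: 0% = vehicle with agonist and 100% = vehicle without agonist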
Active calls of the source: *; nt = no result given. Compounds with a hit are over-represented: about 4.5% of the library has one in this group of screens.

SMILES | TAAR1 ag | OX1R antag-1 | OX1R antag-2 | GPR7 antagonist | TAAR1 antagonist | CHO parental Ca | GPR7 antag cf | MCHR1 antagonist
Cc1c(C(=O)NC2CCCCC2)oc2ccc(F)cc12 | 5 | -17 | 11 | 19 | -8 | -17 | nt | nt
CC(=O)Nc1ccc(C(=O)OCCC(C)C)cc1 | 13 | -7 | 10 | 25* | 6 | -10 | 11 | -2
Cc1cc2c(c(=O)o1)[C@@]1(C(=O)N(C)c3c(Br)cccc31)C1=C(CCCC1=O)O2 | 1 | nt | nt | nt | -20 | nt | nt | nt
C=CCN1C(=O)S/C(=C/c2ccsc2)C1=O | 2 | -15 | 5 | -9 | -8 | 3 | nt | nt
Cc1ccc(C2=NC(C)(C)N=C2SCC(=O)Nc2ccc(Cl)cc2)cc1 | 6 | -28 | 6 | -8 | 20 | -10 | nt | nt
c1ccc(C(Cc2nc(-c3ccncc3)no2)c2ccccc2)cc1 | 19 | 6 | 18 | 50* | 31 | 19 | 54* | 45*
CC(=O)c1cn(CCOc2cc(C)ccc2C)c2ccccc12 | 3 | 7 | 45 | 29* | 27 | 33* | 47* | 68*
COc1ccc(C(=O)NCc2ccc3c(c2)cc(C)n3C)cc1 | 4 | -24 | 2 | 23* | -27 | -9 | 5 | 4
O=C(CN(C(=O)c1csnn1)c1cccc(F)c1)NC1CCCC1 | -2 | -1 | 5 | 28* | 8 | -7 | 4 | 1
FC(F)(F)c1ccccc1CN1CCCc2nc(-c3ccc(Br)cc3)ccc21 | -1 | nt | nt | nt | -28 | nt | nt | nt
CC(C(=O)N1CCN(Cc2ccc3c(c2)OCO3)CC1)c1ccc([N+](=O)[O-])cc1 (stereo unspecified) | 12 | -26 | 26 | 27* | 0 | -20 | 27* | 27*
Cc1ccc(C)c(N2CCN(C(=O)CCc3nc(-c4ccccc4C)no3)CC2)c1 | 0 | -8 | 18 | nt | 14 | -32 | nt | nt
O=C(Oc1ccc(Cl)cc1N1C(=O)CCC1=O)c1ccco1 | 9 | 1 | 4 | -3 | 5 | -2 | nt | nt
COc1ccccc1N(Cc1ccccc1)S(=O)(=O)c1cccc(C(=O)Nc2ccc(C(C)=O)cc2)c1 | 1 | 4 | 37 | 3 | 10 | -9 | nt | nt
CCOc1ccc(N2CC(C(=O)Nc3ccncc3)CC2=O)cc1 (stereo unspecified) | -3 | -13 | 7 | 25* | 14 | -4 | -8 | 1
Cc1ccc(-n2c(SCC(=O)N3CC(=O)Nc4ccccc43)nc3ccccc3c2=O)cc1 | 15 | -23 | 22 | 27* | 25 | -15 | 6 | -10
O=c1c2cc(NC(=S)NCCCN3CCC(Cc4ccccc4)CC3)ccc2nc2n1CCCCC2 | 27 | -4 | 16 | 22* | 8 | -6 | 52* | 73*
COc1ccc(NS(=O)(=O)c2cccc(C(=O)NCCCN3CCOCC3)c2)cc1 | 2 | -10 | 13 | nt | -29 | -8 | nt | nt
CCC(C)NCCOCCOc1ccc(Cl)c2ccccc12 (stereo unspecified) | 25 | 0 | 9 | 71* | 19 | -1 | 50* | 53*
Cc1cccc(NC(=O)CSc2nnc(-c3ccc(S(=O)(=O)N4CCOCC4)cc3)n2C)c1 | 1 | -33 | 4 | -6 | -3 | -11 | nt | nt
COCCN1C[C@@H](CO)O[C@@H](n2cnc3c(N4CCCC4)ncnc32)C1 | 5 | nt | nt | nt | -26 | nt | nt | nt
COc1ccc(C(=O)CCc2ccccc2)c(O)c1 | 0 | -11 | 42 | nt | -42 | -13 | nt | nt
CC(C)(C)c1ccc(NC(=O)COC(=O)c2ccc([N+](=O)[O-])s2)cc1 | 2 | 4 | 34 | 12 | 6 | -4 | nt | nt
COc1ccc(C(=O)Nc2ccc(O)c3ccccc23)cc1OC | 4 | -20 | 7 | nt | 14 | -6 | nt | nt
O=C(NCCc1ccc(Cl)cc1)c1cc(S(=O)(=O)N2CCCCC2)c[nH]1 | nt | -27 | 12 | -2 | nt | 6 | nt | nt
SMILES | TAAR1 ag | OX1R antag-1 | OX1R antag-2 | GPR7 antagonist | TAAR1 antagonist | CHO parental Ca | GPR7 antag cf | MCHR1 antagonist
CN1/C(=C\C(=O)COc2ccc3c(c2)OCO3)C(C)(C)c2ccccc21 | 6 | 21 | 63 | 28* | 35 | 7 | 12 | 44*
COC(=O)c1ccc(/C(O)=C(\C#N)c2nc3ccccc3s2)cc1 | 12 | -11 | 50 | -9 | -1 | 7 | nt | nt
Cc1ccc(/C=C/C(=O)Nc2cccc(S(=O)(=O)N3CCOCC3)c2)o1 | 0 | -8 | 14 | -8 | -2 | -7 | nt | nt
Cc1cc(C)nc(CCNC(=O)c2cc(COc3ccccc3)on2)n1 | 2 | -8 | 18 | 27* | -2 | -10 | 3 | -1
COc1ccccc1-n1c(=O)oc2ccc(Cl)cc2c1=O | 6 | 8 | 58 | 28* | 11 | -11 | -12 | -1
COc1ccccc1-n1c(C)c(C(=O)O)c2cc(OC)c3ccccc3c21 | 1 | -10 | 8 | -4 | -4 | -6 | nt | nt
COc1ccccc1-c1c(-c2ccc(OCC(=O)NN)cc2O)n[nH]c1C(F)(F)F | 7 | -14 | -1 | -6 | -20 | -24 | nt | nt
O=C(NCc1cc(Cl)cc(Cl)c1)c1ccc2nc([C@@H]3O[C@H](CO)[C@@H](O)[C@H]3O)[nH]c2c1 | 5 | nt | nt | nt | -17 | nt | nt | nt
O=C(COC(=O)CNS(=O)(=O)c1ccc2ccccc2c1)Nc1ccccc1Sc1ccccc1 | 8 | 13 | 20 | 23* | 14 | 3 | 32* | 34*
Cc1cccc(N(CC(=O)N2CCCC2)S(=O)(=O)c2ccccc2)c1 | 9 | -15 | 6 | 23* | -7 | -9 | -11 | 1
CCCCC(Nc1ncnc2ccccc12)C(=O)O (stereo unspecified) | 5 | -4 | 7 | 23* | -3 | -7 | -6 | -9
CC(C)N1CCC1(C)C(=O)Nc1ccc(-n2cccc2)cc1 (stereo unspecified) | -1 | nt | nt | nt | 19 | nt | nt | nt
O=C(Cc1ccc(N2CCNC2=O)cc1)N1CCCC(Nc2cccc(F)c2)C1 (stereo unspecified) | 3 | -78 | 4 | 7 | -14 | -13 | nt | nt
O=C(COc1ccccc1F)c1ccc(O)cc1O | 1 | -3 | 13 | -8 | 7 | 6 | nt | nt
O=C(c1ccco1)N1CCC(c2nc(-c3ccccc3Cl)no2)CC1 | 15 | -10 | 5 | 28* | 1 | 0 | 0 | 1
Cc1nc(SCc2nc3c(O)cccc3[nH]2)c2oc3ccccc3c2n1 | 9 | -11 | 25 | nt | 25 | -12 | nt | nt
